The values below come from ChEMBL document CHEMBL4480403, “DDX3X Helicase Inhibitors as a New Strategy To Fight the West Nile Virus Infection” (J Med Chem, 2019).

pEC50, pIC50: −log10 of the molar value. The source made the active and inactive calls. No cut-off for these calls is given here. Bounds are passed on as bounds.

Data set [1] deals with T1, ATP-dependent RNA helicase DDX3X (Homo sapiens, UniProt O00571). The experiment in a line: Inhibition of full length His-tagged human DDX3X expressed in Escherichia coli assessed as reduction in DDX3X helicase activity using FAM-labeled double stranded RNA as substrate after 40 mins by FRET assay relative to control. Summed up: (§1)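 Recombinant His-tagged full-length DDX3X expressed in E. coli, Ni-NTA purified. Unwinding of FAM-labelled dsRNA, with capture strand at 100 nM, in Tris-HCl pH 8, 70 mM KCl, 2 mM MgCl2, 2 mM DTT, 2 mM ATP. Started with DDX3X, 37°C, 40 min, fluorescence read every 30 s. Initial slope gives unwinding rate; IC50 by nonlinear regression of triplicates.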
T1 sequence (O00571 2-662 limits assumed): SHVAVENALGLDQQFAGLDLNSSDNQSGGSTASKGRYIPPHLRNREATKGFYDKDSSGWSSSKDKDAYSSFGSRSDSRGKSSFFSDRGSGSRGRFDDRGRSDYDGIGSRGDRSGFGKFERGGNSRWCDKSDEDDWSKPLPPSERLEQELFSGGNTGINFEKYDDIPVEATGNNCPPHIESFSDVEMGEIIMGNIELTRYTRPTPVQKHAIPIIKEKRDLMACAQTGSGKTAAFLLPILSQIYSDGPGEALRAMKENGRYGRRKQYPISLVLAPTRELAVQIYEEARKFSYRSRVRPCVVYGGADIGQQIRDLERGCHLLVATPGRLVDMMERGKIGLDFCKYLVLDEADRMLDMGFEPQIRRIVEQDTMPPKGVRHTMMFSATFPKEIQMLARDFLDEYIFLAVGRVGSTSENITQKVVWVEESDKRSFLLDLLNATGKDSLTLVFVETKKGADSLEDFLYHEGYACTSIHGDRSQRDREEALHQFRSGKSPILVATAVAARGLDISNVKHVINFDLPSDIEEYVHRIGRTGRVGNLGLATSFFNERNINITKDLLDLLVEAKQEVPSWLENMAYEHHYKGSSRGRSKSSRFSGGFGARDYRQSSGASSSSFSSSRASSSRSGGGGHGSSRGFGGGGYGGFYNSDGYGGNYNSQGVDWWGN

A short description of data set [2]: (§2) Cytotoxicity against human HuH7 cells after 3 days by MTT assay. It counts as cell-based, Huh-7. The following applies: human, HuH7 cells. In a few lines:
(§3)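 Huh7 cells (2.5 × 10^4 per well) adhered overnight. Confluent monolayers washed, then treated with compound (final 100–0.01 μM) or DMSO control for 3 days at 37°C. Viability by MTT, absorbance 570 nm, expressed relative to DMSO-treated cells.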

The nature of data set [3]: Metabolic stability in human liver microsomes at 50 uM after 60 mins in presence of NADPH-generating system by LC-UV-MS analysis. It counts as ADME, Microsome. The note with it: read-out: Stability. Summed up:
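Compound at 50 μM final (DMSO ≤2%) incubated with human liver microsomes (0.2 mg/mL) and NADPH-generating system in 125 mM phosphate buffer pH 7.4, 37 °C, 60 min. Remaining compound measured by LC-ESI-MS in positive ion mode, with UV at 280 nm.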
On the technique in general: Microsomes from liver hold many membrane-bound enzymes, among them those of drug oxidation.

The target in data set [4] is T2, ATP-dependent RNA helicase DDX1 (Homo sapiens, UniProt Q92499).
T2 sequence (Q92499 whole entry): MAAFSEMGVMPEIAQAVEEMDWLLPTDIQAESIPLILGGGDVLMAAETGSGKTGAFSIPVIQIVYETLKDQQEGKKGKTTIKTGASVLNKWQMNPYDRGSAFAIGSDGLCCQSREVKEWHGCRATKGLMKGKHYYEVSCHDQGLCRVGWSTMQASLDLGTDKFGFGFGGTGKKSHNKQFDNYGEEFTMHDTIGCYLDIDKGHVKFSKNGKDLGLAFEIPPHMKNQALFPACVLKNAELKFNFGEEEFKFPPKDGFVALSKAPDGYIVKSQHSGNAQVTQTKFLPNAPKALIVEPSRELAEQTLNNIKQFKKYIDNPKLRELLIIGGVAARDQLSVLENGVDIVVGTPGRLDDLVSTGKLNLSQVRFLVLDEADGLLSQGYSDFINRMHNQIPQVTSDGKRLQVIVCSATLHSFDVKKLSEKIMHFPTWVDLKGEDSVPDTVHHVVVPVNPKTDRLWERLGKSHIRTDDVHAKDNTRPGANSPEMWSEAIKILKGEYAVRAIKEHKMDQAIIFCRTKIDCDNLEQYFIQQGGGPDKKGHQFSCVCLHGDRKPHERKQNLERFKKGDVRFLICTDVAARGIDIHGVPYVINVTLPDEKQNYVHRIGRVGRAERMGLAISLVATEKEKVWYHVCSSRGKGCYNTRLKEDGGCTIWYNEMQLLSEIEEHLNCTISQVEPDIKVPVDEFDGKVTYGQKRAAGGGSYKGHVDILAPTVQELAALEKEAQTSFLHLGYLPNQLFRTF
The experiment in a line: Inhibition of human DDX1 helicase activity.

Data set [5] relates to West Nile virus. As to the kind of experiment: Antiviral activity against West Nile virus infected in human HuH7 cells incubated for 4 days by crystal violet staining based plaque reduction assay. The data set is classed as functional, organism-based. The following applies: Huh-7, 96 h. In a few lines: (§4)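 Huh7 cells (2.5 × 10^5 per well, overnight) infected with lineage 2 WNV at MOI 0.1 for 1 h at 37°C, washed, then compound added in 10-fold dilutions (final 100–0.01 μM) with DMSO as virus control. Agarose overlay, 4 days at 37°C, methanol fixation, crystal violet staining. PFU relative to DMSO; IC50 by exponential fit at 50% PFU. Duplicates, repeated at least twice.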

Data set [6] in a line: Apparent permeability of the compound by PAMPA. It counts as ADME. In a few lines: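 PAMPA: 0.5 mM donor solution in pH 7.4 phosphate buffer, diluted from 1 mM DMSO stock. Filter coated with 1% phosphatidylcholine in dodecane; acceptor 50% DMSO in buffer. Incubated 5 h at room temperature with shaking. Donor and acceptor quantified by LC-UV at 280 nm and Papp calculated. Three plates on different days.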

Data set [7] has as its system West Nile virus. As to the kind of experiment: Antiviral activity against West Nile virus. The data set is classed as functional, organism-based. Summed up:
as §4

A further data set deals with Huh-7. The data set is described as §2. The data set is classed as cell-based. The note with it: Homo sapiens, Huh-7, 72 h. Summed up: as §3
Data set [8] deals with West Nile virus. As to the kind of experiment: Antiviral activity against West Nile virus infected in human A549 cells incubated for 4 days by crystal violet staining based plaque reduction assay. The note with it: A549, 96 h. It counts as functional, organism-based. Summed up:
(§5)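 Cell monolayers at 80–90% confluence were infected with WNV lineage 2 strain at MOI 0.1 for 1 h at 37°C with 5% CO2, then washed. DMSO vehicle or compound (final 100, 10, 1, 0.1, 0.01 μM) was added in duplicate under a 0.5% agarose overlay. Ribavirin served as reference. After methanol fixation and 0.1% crystal violet staining, PFU were expressed relative to DMSO control. IC50 was interpolated at 50% PFU; experiments were repeated at least twice.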
Background: In a plaque reduction assay, fewer plaques than in the control indicate reduced infectivity or spread.

Data set [9] relates to West Nile virus. The experiment in a line: Antiviral activity against West Nile virus infected in African green monkey Vero cells incubated for 4 days by crystal violet staining based plaque reduction assay. The data set is classed as functional, organism-based. The following applies: 96 h. Summed up: as §5
Data set [10] has as its target T1, ATP-dependent RNA helicase DDX3X. The experiment in a line: Competitive inhibition of full length His-tagged human DDX3X expressed in Escherichia coli assessed as reduction in DDX3X helicase activity using 0.1 uM FAM-labeled double stranded RNA as substrate after 40 mins by FRET assay relative to control. In a few lines:
as §1

The target is the same in data set [11]. As to the kind of experiment: Competitive inhibition of human full length His-tagged DDX3X helicase activity expressed in Escherichia coli using FAM-labeled double stranded RNA as substrate at 0.1 uM after 40 mins by fluorescence assay. In a few lines:
as §1

Data set [12] shares this target. As to the kind of experiment: Competitive inhibition of full length His-tagged human DDX3X expressed in Escherichia coli assessed as reduction in DDX3X helicase activity using 0.024 uM FAM-labeled double stranded RNA as substrate after 40 mins by FRET assay relative to control. Summed up:
as §1

For `CCCCc1cn(-c2cccc(S(=O)(=O)Nc3ccc(OC)cc3)c2)nn1`, the inhibition (in general, the relative decrease from the control value, in per cent) in data set [1] was found to be 80%.
Same read-out and setting: for `COCCc1cn(-c2cccc(S(=O)(=O)Nc3ccccc3C(F)(F)F)c2)nn1` the value was 67%.
As for `CCCCc1cn(-c2ccc(NC(=O)Nc3ccccc3C)cc2)nn1`, the CC50 (in general, the concentration at which the toxic effect on the cells reaches its halfway point) at 72 h in [2] was more than 200 µM. Further, in [3], the remaining at 1 h, 50 µM stood at 99%. Further, the inhibition in [1] was 98%. Also, in data set [4], the pIC50 (usually −log10 of the IC50, conventionally taken in molar units) was less than 3.70. The pEC50 (usually −log10 of the EC50, conventionally taken in molar units) with West Nile virus [5] is 5.06.
Take `CCCCc1cn(-c2cccc(S(=O)(=O)Nc3ccccc3F)c2)nn1`: in data set [2], the CC50 at 72 h was more than 200 µM. Further, the inhibition in data set [1] amounted to 24%. Further, the pEC50 in the data set with West Nile virus [5] was less than 3.70.
As to `CC(C)CCc1cn(-c2cccc(S(=O)(=O)Nc3ccccc3C(F)(F)F)c2)nn1`, the inhibition in [1] was 96%.
With `O=[N+]([O-])c1cccc(S(=O)(=O)Nc2ccccc2O)c1`, it took 175 µM to reach half-maximal cytotoxicity in data set [2] (CC50 at 72 h). For the same compound, the remaining at 1 h, 50 µM in data set [3] is 98.3%. Moreover, in [1], the inhibition was 98%. Moreover, the negative logarithm of the IC50 (pIC50) in [4] is less than 3.70. For the same compound, the pEC50 with West Nile virus [5] was 3.92. In addition, the apparent permeability coefficient (Papp) (commonly the rate of passage across a membrane or cell layer, normalised by area and donor concentration) in data set [6] was less than 0.1 ×10⁻⁶ cm/s.
Consider `CCCCc1cn(-c2cccc(S(=O)(=O)Nc3ccccc3OC)c2)nn1`, for which the inhibition in data set [1] amounted to 98%.
On to `O=S(=O)(Nc1ccccc1C(F)(F)F)c1cccc(-n2cc(-c3ccccc3)nn2)c1`, for which the inhibition in data set [1] worked out at 41%.
For the compound `CCCCc1cn(-c2cccc(S(=O)(=O)Nc3cccc4cnccc34)c2)nn1`, the CC50 at 72 h in data set [2] was more than 200 µM. Besides, the remaining at 1 h, 50 µM in [3] worked out at 98%. In data set [1], the inhibition is 99%. The pIC50 in [4] was less than 3.70. The compound further had a pEC50 with West Nile virus [5] of 4.26. Further, the Papp in [6] is 0.68 ×10⁻⁶ cm/s.
Take `C[C@@]1(O)[C@H](O)[C@@H](CO)O[C@H]1n1cnc2c(N)ncnc21`: in the data set on West Nile virus [7], the negative-log EC50 (pEC50) was 5.29.
As for `CCCCc1cn(-c2cccc(S(=O)(=O)Nc3ccccc3C)c2)nn1`, the cytotoxic concentration (CC50) at 72 h in data set [2] was more than 200 µM. Further, the inhibition in data set [1] came out at 59%. Moreover, the pEC50 with West Nile virus [5] was 4.40.
As for `CCCCc1cn(-c2cccc(S(=O)(=O)Nc3ccccc3)c2)nn1`, in [1], the inhibition stood at 31%.
Regarding `NC(=O)c1ncn([C@@H]2O[C@H](CO)[C@@H](O)[C@H]2O)n1` [RIBAVIRIN], in the data set on Huh-7, the pIC50 is less than 3.70. Also, the negative logarithm of the EC50 (pEC50) in the data set on West Nile virus [7] was 4.15; in the data set on West Nile virus [5], 4.02 to 4.05; with West Nile virus [8] it was 4.34; in the data set with West Nile virus [9], 4.02.
In the case of `CCOCc1cn(-c2cccc(S(=O)(=O)Nc3cccc(N4CCOCC4)c3)c2)nn1`, the inhibition result in data set [1] is “inactive”.
For `C[C@@]1(O)[C@H](O)[C@@H](CO)O[C@H]1n1cnc2c(=O)[nH]c(N)nc21` [2'-B-METHYL-GUANOSINE], the pEC50 with West Nile virus [7] was 4.52.
For `CCCCc1cn(-c2cccc(S(=O)(=O)Nc3ccccc3O)c2)nn1`, in data set [2], the CC50 at 72 h was more than 200 µM. Further, in data set [3], the remaining at 1 h, 50 µM was 95.6%. Besides, the inhibition in data set [1] was 83%. Moreover, the ID50 stood at 2.2 µM in data set [10], 20 µM in [11] and 0.3 µM in data set [12]. This compound also gave a pEC50 with West Nile virus [5] of 5.64. Moreover, the Papp in data set [6] stood at 0.1 ×10⁻⁶ cm/s.
The compound `CCOC(=O)[C@@](C)(O)[C@@H]1C[C@@H](CO[Si](c2ccccc2)(c2ccccc2)C(C)(C)C)O[C@H]1n1cc(F)c(=O)[nH]c1=O` gave a pEC50 in the data set with West Nile virus [7] of 4.57.
Compound `C[C@@]1(O)[C@H](O)[C@@H](CO)O[C@H]1n1ccc2c(N)ncnc21` [BETA-2'-C-METHYL-7-DEAZA-ADENOSINE] gave a pEC50 in the data set on West Nile virus [7] of 5.35.
`CCc1cn(-c2cccc(S(=O)(=O)Nc3ccccc3C(F)(F)F)c2)nn1`: the inhibition in data set [1] was determined as 71%.
Turning to `O=S(=O)(Nc1ccccc1C(F)(F)F)c1cccc(-n2cc(C3CCCCC3)nn2)c1`, in [1], the inhibition is 52%.
In the case of `CCOCc1cn(-c2cccc(S(=O)(=O)Nc3cccc4cnccc34)c2)nn1`, the CC50 at 72 h in [2] was more than 200 µM. The remaining at 1 h, 50 µM in data set [3] stood at 96%. In data set [1], the inhibition worked out at 98%. In the data set on West Nile virus [5], the pEC50 was 4.89. For the same compound, the Papp in [6] amounted to 0.44 ×10⁻⁶ cm/s.
In the case of `CCCCc1cn(-c2ccc(S(=O)(=O)Nc3ccccc3O)cc2)nn1`, the inhibition in data set [1] amounted to 57%.
Regarding `CCOCc1cn(-c2cccc(S(=O)(=O)Nc3ccccc3C(F)(F)F)c2)nn1`, the CC50 at 72 h in data set [2] is more than 200 µM. Further, the remaining at 1 h, 50 µM in data set [3] came to 97.1%. The inhibition in data set [1] turned out to be 98%. This compound showed a pEC50 in the data set with West Nile virus [5] of 4.18. In data set [6], the Papp was 0.71 ×10⁻⁶ cm/s.
